Screening results from PubChem BioAssay.
An excerpt weighted towards active compounds, which were near 2% of everything screened.
GAA850 FXN act: frataxin GAA850 promoter activation | activation, % at 6 µM | HEK293 lucGAA850 FXN promoter luciferase reporter, 24 h; percent of 10 µM SAHA response | hit rate 0.56% among 360,000;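 active = activation above the average of all compounds screened plus 3 SD, cutoff fixed separately per campaign, cut at about 7.5% in these data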
APJ agonist: activates the human apelin receptor APJ; activation, % at 20 µM; P35414; AID 2520; hit rate 0.11% among 330,000; CHO-K1 APJ PathHunter beta-arrestin, luminescence; 0% DMSO wells, 100% apelin;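 active = activation more than six SD over the plate average, tested at 20 µM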
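Assay system – PathHunter CHO-K1 APJ (AGTRL-1) beta-arrestin reporter cells · Compound – one dose, 20 µM compound, 1% DMSO · Timing – compound 90 min 25 °C, reagent 1 h · Measured by – luminescence from split beta-galactosidase complementation, Galacton Star/Emerald II substrate · Measure – beta-arrestin recruitment to APJ as agonist activity, luminescent signal · Benchmarks – DMSO vs Apelin-13 10 nM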
CCR6 antag: antagonists of human CCR6 receptor | P51684 | CHO-K1 CCR6 PathHunter beta-arrestin, luminescence, CCL20-stimulated | inhibition, % at 20 µM | hit rate 0.49% among 340,000 | AID 493098;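 active = compounds whose inhibition of the agonist-driven luminescence signal at 20 µM reaches about 50%, limit read from the data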;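 note: cells stimulated with CCL20 at 14 nM final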
EBI2 block: antagonists of human EBI2 receptor | hit rate 0.81% among 360,000 | EBI2 beta-arrestin recruitment, luminescence, 7a,25-OHC stimulated | inhibition, % at 5 µM; in the data active = inhibition above about 38%;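 note: enzyme fragment complementation signal reports receptor beta-arrestin coupling in cells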
Target sequence (P32249 whole entry, looked up, the tested form may be a part): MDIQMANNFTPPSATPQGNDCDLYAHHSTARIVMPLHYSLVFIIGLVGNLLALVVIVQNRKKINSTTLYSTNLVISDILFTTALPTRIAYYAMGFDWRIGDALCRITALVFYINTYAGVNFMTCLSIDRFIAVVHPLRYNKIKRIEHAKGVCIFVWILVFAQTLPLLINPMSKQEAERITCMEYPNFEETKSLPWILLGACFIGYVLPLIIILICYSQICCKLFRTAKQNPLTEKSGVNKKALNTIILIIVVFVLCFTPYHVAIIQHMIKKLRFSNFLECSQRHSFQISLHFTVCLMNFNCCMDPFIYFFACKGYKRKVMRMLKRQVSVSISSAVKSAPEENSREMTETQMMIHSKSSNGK
CXCR6 block: CXCR6 (human) receptor inhibition; AID 602244; CHO-K1 PathHunter CXCR6 beta-arrestin, luminescence; hit rate 0.36% among 360,000; inhibition, % at 20 µM; O00574; in the data active = inhibition above about 34%, passing the limit was not always enough;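 note: antagonist mode with CXCL16 agonist at 10 nM final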
APJ antagonist: antagonists of human APJ apelin receptor | P35414 | CHO-K1 APJ beta-arrestin complementation, luminescence | inhibition, % at 20 µM | hit rate 0.32% among 330,000 | AID 2521;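 active = inhibition above about 40% at 20 µM, limit read from the data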;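 note: cells challenged with 10 nM apelin-13 agonist together with compound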
APJ antag conf: APJ receptor antagonism confirmation; inhibition, % at 20 µM; hit rate 66% among 950; APJ beta-arrestin recruitment, luminescence, antagonist mode; AID 2766; shares compounds with APJ antagonist; in the data active = inhibition above about 50%
GAA30 counter: GAA30 FXN promoter activation counter-screen | shares compounds with GAA850 FXN act | HEK293 lucGAA30 FXN promoter luciferase, 24 h; DMSO = 0%, 5 µM ipriflavone = 100% | activation, % at 6 µM | hit rate 66% among 1,900 | AID 588350;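 active = mean activation above the mean of solvent-only control wells plus 3 SD, cut at about 22% in these data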;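 note: counterscreen of GAA850 promoter hits where activity marks nonselective or luminescence artifacts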
FXN GAA850 conf: confirmation of GAA850 frataxin (FXN) promoter activators; shares compounds with GAA850 FXN act; HEK293 lucGAA850 FXN promoter luciferase reporter, 24 h; 100% = activation by SAHA; activation, % at 6 µM; hit rate 86% among 1,900;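 active = mean activation above a set limit taken from the primary screen, cut at about 8% in these data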
CXCR6 confirm: confirmation of human CXCR6 receptor antagonists; shares compounds with CXCR6 block; CHO-K1 CXCR6 PathHunter beta-arrestin, luminescence; inhibition, % at 20 µM; hit rate 65% among 700; AID 602409;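 active = mean inhibition over four retests above 40%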;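 note: receptor stimulated with 10 nM CXCL16 agonist; beta-galactosidase fragment complementation upon beta-arrestin recruitment to receptor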
EBI2 antag conf: confirmation of human EBI2 receptor antagonists; inhibition, % at 5 µM; shares compounds with EBI2 block; EBI2 beta-arrestin luminescence, 7a,25-OHC antagonism; hit rate 29% among 2,400;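 active = inhibition of at least 50%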
EBI2 ag: EBI2 agonism counter-screen | shares compounds with EBI2 block | EBI2-expressing cells, agonist mode, luminescence, 60 min; 0% vehicle, 100% 7α,25-dihydroxycholesterol control | activation, % at 5 µM | 2,400 tested, under 10 active;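 active = activation of at least 50%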
bGal counter: beta-galactosidase inhibition counter-screen; shares compounds with EBI2 block; purified beta-galactosidase, luminescent Galacton Star, 15 min; inhibition, % at 5 µM; hit rate 1% among 2,400;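 active = replicate-average signal at least 3 plate SD below neutral wells, shown as high inhibition, flagging enzyme-inhibiting false positives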;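 note: higher means stronger loss of beta-gal luminescence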
Hits are given with their value; – = inactive; · = no result shown.

SMILES	GAA850 FXN act	APJ agonist	CCR6 antag	EBI2 block	CXCR6 block	APJ antagonist	APJ antag conf	CXCR6 confirm	EBI2 antag conf	EBI2 ag	bGal counter	others
Cc1ccsc1/C=C/c1ccc2cccc(O)c2n1	8.5	–	74	–	60	46	–	66	·	·	·	GAA30 counter=–;FXN GAA850 conf=24
CCC(C)c1ccc(O)c(NC(=S)NC(=O)c2cccnc2)c1 (centres undefined)	–	–	87	–	74	67	131	70	·	·	·
CCc1ccc(C(=O)NNc2ccc(C)c(Cl)c2)cc1	–	–	–	46.2	–	52.7	80.5	·	–	–	–
CC(=O)N1N=C(c2cccs2)CC1c1cccc([N+](=O)[O-])c1 (centres undefined)	–	–	62	–	50	53	52	54	·	·	·
O=C1C(Cc2ccccc2)Nc2ncnc(N3CCN(c4ccccc4)CC3)c2N1Cc1ccc(Cl)cc1 (centres undefined)	–	–	77.6	64.6	67.9	65.4	103.9	69.8	70.6	–	39.4
COc1ccc2c(c1)CC=C1C2CCC2(C)C(=O)C(=NO)CC12 (centres undefined)	–	·	–	–	–	·	·	·	·	·	·
C/C(=N\NC(=O)Cn1c(-c2ccccn2)nc2ccccc21)c1ccccc1	–	–	60	–	46	47	72	47	·	·	·
CN1CCN(c2ccccc2NC(=O)c2ccc(Br)o2)CC1	–	–	–	–	–	–	·	·	·	·	·
O=C1NC(=O)C2(CCc3ccccc32)N1 (centres undefined)	–	–	–	–	–	–	·	·	·	·	·
C/C(=N\NC(=O)c1cccc(Br)c1)c1ccccn1	–	–	65.3	67.1	–	66.6	59.3	·	81.8	–	–
COCCCn1c(C)cc(C(=O)COC(=O)C23CC4CC(CC(O)(C4)C2)C3)c1C	–	–	–	–	–	–	·	·	·	·	·
Cc1oc2c(c(=O)c1C)C(=O)CC(c1ccccc1)C2 (centres undefined)	–	–	–	–	–	–	·	·	·	·	·
CCn1c2ccccc2c2cc(NC(=O)CSc3nnc(-c4ccc(OC)c(OC)c4)n3N)ccc21	–	–	–	–	–	–	·	·	·	·	·
CS(=O)(=O)c1ncc(Cl)c(C(=O)Nc2ccc(N3CCOCC3)cc2)n1	–	–	–	–	–	–	·	·	·	·	·
C/C(=N/NC(=O)c1ccc(C(C)(C)C)cc1)c1ccccn1	–	–	93.8	74.3	77.4	69.1	88.2	82.2	87.0	–	–
COc1ccc(CN2C(=O)C(Cc3ccccc3)Nc3ncnc(N4CCN(c5ccccc5)CC4)c32)cc1 (centres undefined)	–	–	80.1	44.1	70.4	52.9	110.0	68.2	–	–	32.5
Cc1ccc(CN2CC(C(=O)N(CC(C)C)c3c(N)n(Cc4ccccc4)c(=O)[nH]c3=O)CC2=O)cc1 (centres undefined)	–	·	–	–	–	·	·	·	·	·	·
Cc1ccc(OCCN2C(=O)c3ccccc3C2=O)c([N+](=O)[O-])c1	–	–	–	61.6	52.8	47.9	66.2	58.3	51.7	–	–
